Assay outcomes (PubChem BioAssay)
Shown are actives, neighbours in structure and some others; about 2.4% of the full set was active somewhere.
CSN deneddyl inh: inhibitors of CSN-mediated cullin deneddylation, primary screen, biochemical, fluorescence polarization, uHTS; 360,000 compounds, 0.38% hits; Purified CSN, SCF-Nedd8-OG deneddylation; inhibition, % at 12.5 µM; AID 651999, 2013; COP9 signalosome complex subunit 5 (Homo sapiens), Q92905;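 active = pattern-corrected inhibition above about 35%, with an unprinted fluorescence ratio check between 0.5 and 1.5, limit read from the data, passing the limit was not always enough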;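 also: 0% = enzyme with substrate and 100% = substrate without enzyme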
Target sequence (Q92905 whole entry, looked up, one chain of several): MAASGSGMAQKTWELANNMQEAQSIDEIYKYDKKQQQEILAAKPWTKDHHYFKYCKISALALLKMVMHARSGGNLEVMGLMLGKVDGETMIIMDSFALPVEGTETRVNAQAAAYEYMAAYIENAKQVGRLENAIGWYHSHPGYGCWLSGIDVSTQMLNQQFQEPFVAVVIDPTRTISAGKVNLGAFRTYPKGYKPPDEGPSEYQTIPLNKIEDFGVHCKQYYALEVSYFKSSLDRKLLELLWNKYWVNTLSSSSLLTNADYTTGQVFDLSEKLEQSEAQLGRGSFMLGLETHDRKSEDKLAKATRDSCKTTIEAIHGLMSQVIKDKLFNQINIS
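Assay system: Purified human Csn5 enzyme expressed in HEK293T cells | Amount: Enzyme 0.24 nM | Measured by: Fluorescence polarization readout | Medium: Tris/NaCl/DTT buffer, pH 7.5 | Compound dosing: One concentration, 12.5 µM, 0.25% DMSO | Times: 90 min incubation of compound, enzyme and substrate at room temperature | Control set: no-enzyme wells high, enzyme-with-substrate wells low | Read-out: % inhibition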
Rpn11 block: Rpn11 (PSMD14) deubiquitinase inhibitors, primary screen, biochemical, fluorescence polarization, uHTS; AID 588493, 2011; human 26S proteasome, Ub4-pepOG fluorescence polarization; 20S core pre-blocked with epoxomicin; inhibition, % at 20 µM; 360,000 compounds, 0.59% hits;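 active = inhibition at 20 µM, scaled to each plate's controls, above about 33%, limit read from the data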
Target sequence (O00487 whole entry, looked up): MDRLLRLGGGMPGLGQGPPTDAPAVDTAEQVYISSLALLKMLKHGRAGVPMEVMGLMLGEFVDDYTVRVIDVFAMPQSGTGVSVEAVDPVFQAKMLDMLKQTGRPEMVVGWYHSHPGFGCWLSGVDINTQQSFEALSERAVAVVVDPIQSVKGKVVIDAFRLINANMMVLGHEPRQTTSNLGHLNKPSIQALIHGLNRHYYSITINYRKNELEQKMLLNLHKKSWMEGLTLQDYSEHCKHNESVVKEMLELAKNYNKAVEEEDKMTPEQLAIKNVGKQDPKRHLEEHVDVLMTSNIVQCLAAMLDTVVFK
PREPL inh: PREPL enzyme inhibitors, primary screen, biochemical, fluorescence polarization. recombinant PREPL, fluorescence polarization activity-based probe. Prolyl endopeptidase-like (Homo sapiens), Q4J6C6. AID 2751, 2010. inhibition, % at 5.96 µM. 320,000 compounds, 0.68% hits; in the data active = inhibition above about 43%;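 also: 0% = enzyme with DMSO and 100% = wells lacking enzyme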
Neddylation inh: inhibitors of cullin neddylation, primary screen, biochemical, TR-FRET, uHTS, NAE and Ubc12; NEDD8-conjugating enzyme Ubc12 (Homo sapiens) + NEDD8-activating enzyme E1 regulatory …; inhibition, % at 25 µM; 360,000 compounds, 0.58% hits; AID 651699, 2012; in the data active = inhibition above about 36%
Tb MetRS inh: T. brucei MetRS inhibitors, primary screen, biochemical, luminescence; methionyl-tRNA synthetase (Trypanosoma brucei brucei); inhibition, % at 11.9 µM; purified T. brucei MetRS, ATP depletion, Kinase-Glo luminescence; 360,000 compounds, 0.4% hits;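 active = inhibition above a per-plate cutoff of the control wells' mean inhibition plus 3 SD, cut at about 5.5% in these data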;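 also: 0% = DMSO wells median and 100% = median of wells with control inhibitor compound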
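technique = Kinase-Glo luminescence, ATP depletion format | system = purified MetRS (methionyl-tRNA synthetase) enzyme from Trypanosoma brucei | timing = 15 min preincubation, 2 h reaction, all 25 °C | evaluation = percent inhibition versus plate control medians | dosing = single dose, 11.9 µM final nominal, 0.9% final DMSO | also added = substrates ATP, L-methionine and bulk Escherichia coli tRNA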
HNF4A DNA FP: change in binding of human HNF4A to DNA, primary screen, biochemical, fluorescence polarization, FITC-DNA; 1 h; activity change, % at 10 µM; 360,000 compounds, 0.3% hits; AID 1224865, 2016; in the data active = activity change above about 30%, passing the limit was not always enough
Neddyl conf: blockade of NEDD8 conjugation to cullin – biochemical, TR-FRET, single concentration, confirmation; TR-FRET cullin neddylation biochemical assay; calls only at 25 µM; 1,800 compounds, 13% hits; shares compounds with Neddylation inh; in the data active = inhibition above about 40%;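 also: neddylation substrate is the cullin 1 ring ligase complex with SKP2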
* hit, by the source's call; i = inactive; . = no result given; + = active, no number; ! = a repeat was not active.

SMILES	CSN deneddyl inh	Rpn11 block	PREPL inh	Neddylation inh	Tb MetRS inh	HNF4A DNA FP	Neddyl conf
CN(C)c1ccc(CNc2nc3ccccc3n2C)cc1	1	2	.	-7	0	-1	.
CCCc1nc2c3ccccc3ccn2c1Cc1ccc(OC)cc1C	26	.	.	-17	-1	43*	.
O=C(NCc1ccco1)c1cccc2c1C(=O)c1ccc(N3CCCC3)cc1S2(=O)=O	16	.	-4	-25	0	52*	.
CCOc1c(C)cc(-c2ncccc2O)cc1C	2	-1	-8	45*!	0	2	i
Oc1ccccc1C=NNc1nc2ccccc2s1	-2	0	.	39*	0	2	i
CCNC(=O)C1(C)CCN(C(=O)c2ccc(C(F)(F)F)cc2)C1 (stereo unspecified)	-4	11	.	1	0	2	.
O=c1[nH]c2ccc(S(=O)(=O)N3CCN(C4CCCCC4)CC3)cc2[nH]c1=O	-2	2	10	40*	0	0	.
O=C(C1=C[C@H](c2ccc3c(c2)OCO3)C[C@H](OCc2ccc(CO)cc2)O1)N1CCCCCCC1	-2	-2	25	5	0	0	.
Nc1ccc(C(=O)N/N=C/c2cn(Cc3ccccc3)c3ccccc23)cc1	0	2	.	41*	0	2	i
CCOC(=O)C1C(c2cc(OC)c(OC)c(OC)c2)NC(=S)NC1(O)C(F)(F)F (stereo unspecified)	37*	-1	4	-2	0	-1	.
CCOC(=O)C1CCCN(C(=O)Cn2ncc3c([nH]c4ccc(C)cc43)c2=O)C1 (stereo unspecified)	6	-1	-5	30	1	-2	.
Cc1ccc(NC(=O)C2CCN(S(=O)(=O)c3ccc4c(c3)NC(=O)C(C)S4)CC2)cc1C (stereo unspecified)	-2	16	23	2	0	2	.
Cc1cc(C)c(SSc2nnnn2-c2ccccc2)c(C)c1	8	-5	.	-16	0	0	.
Cc1ccc(/C=N/NC(=O)c2cccc(S(=O)(=O)Nc3cccc(Cl)c3)c2)o1	-3	0	-2	43*	-1	-5	i
O=C(NNC(=O)c1ccc([N+](=O)[O-])cc1C(=O)O)c1ccncc1	1	1	9	-31	0	1	.
O=C(N/N=C\c1ccc(-c2ccccc2[N+](=O)[O-])o1)C1COc2ccccc2O1 (stereo unspecified)	-7	-3	25	-7	0	2	.
COc1ccc(C)cc1N(CC(=O)N1CCCC1)S(C)(=O)=O	70*	-1	12	1	-1	9	.
COc1ncnc2c1ncn2CCCN(C)CCc1ccccn1	4	-11	.	2	-2	-3	.
CCNc1ccc2noc3c2c1C(=O)c1ccccc1-3	-72	-156	107*	-110	-1	-89	.
Cc1cccc(N(C(=O)c2snc(C(N)=O)c2N)C(C(=O)NCC2CCCO2)c2cccs2)c1 (stereo unspecified)	1	-14	14	44*	0	3	i
COc1ccc(-c2cc(-c3ccco3)[nH]c(=O)c2C#N)cc1	14	4	11	54*	0	-2	i
CC(C)CC[n+]1ccn(-c2nc3ccccc3nc2[N-]S(=O)(=O)c2ccccc2)c1	-3	6	-7	45*	0	0	i
O=C1CCC(C(=O)N2CCCC(C(=O)c3ccc4c5c(cccc35)CC4)C2)=NN1 (stereo unspecified)	3	4	8	43*	0	3	+
O=c1[nH]c2cc3c(cc2cc1CN(CCN1CCOCC1)C(=S)NCC1CCCO1)OCO3 (stereo unspecified)	0	2	2	.	0	4	.
Nc1ncnc2c1ncn2[C@@H]1O[C@H](CNCc2cccc(C#Cc3ccccc3)c2)[C@@H](O)[C@H]1O	3	8	.	52*	0	4	.
SMILES	CSN deneddyl inh	Rpn11 block	PREPL inh	Neddylation inh	Tb MetRS inh	HNF4A DNA FP	Neddyl conf
CCc1ccc(OCC(=O)N/N=C/c2cc([N+](=O)[O-])ccc2N2CCCCCC2)cc1	5	19	6	-9	1	5	.
COc1ccc(C(=O)NCc2ccon2)cc1OC1CCN(C(C)C)CC1	1	2	11	2	0	2	.
CCOc1cccc(CN2CCC(n3nccc3NC(=O)C3CC3)CC2)c1O	-2	-14	3	1	0	-4	.
O=C(O)/C(=C\c1ccc2ccccc2c1)c1cccc2ccccc12	5	-2	0	-5	0	-2	.
N#CC(=C(c1ccccc1)c1ccccc1)c1ccccc1	-2	4	.	30	0	1	.
CN(C)c1cccc(C(=O)NCc2ccccc2)c1	-2	-7	2	41*	0	2	i
CC(C)Nc1nc(NC(C)C)nc(N(C#N)CCOc2ccc(Cl)cc2Cl)n1	0	7	-2	6	-1	-2	.
NNC(=O)c1oc2nc(-c3ccc(Cl)cc3)cc(-c3ccccc3)c2c1N	7	26	.	43*	0	8	i
COC(=O)c1ccccc1NC(=O)C(=O)NCC1CCCO1 (stereo unspecified)	0	-1	9	2	0	-2	.
Cc1ccc2nc(CSc3nnc(Cc4cccs4)n3C3CCCCC3)cc(=O)n2c1	0	4	0	-5	0	-2	.
O=C(c1ccco1)N1CCN(C(=S)Nc2ccc(Br)cc2Cl)CC1	0	2	.	-3	0	-1	.
COc1ccc(Cl)cc1Nc1nc(N)c2ccccc2n1	-9	6	8	45*	0	-3	+
CC(C)C[C@@H](CN1CCC[C@H]1CN1C(=O)C(=O)NC[C@@H]1Cc1ccccc1)N1C[C@H](Cc2ccc(O)cc2)N(CC2CCCCCC2)C(=O)C1=O	1	.	.	8	-1	-3	.
O=C(Nc1ccccc1)/C(=C\c1ccc(F)cc1)NC(=O)c1ccco1	11	8	-8	0	0	2	.
COc1cccc(OC)c1C(=O)N1CCOCC1	1	-1	5	4	0	34*	.
